# Screening results as filed in PubChem BioAssay.
# Shown are actives, neighbours in structure and some others; about 1% of the full set was active somewhere.
# hK5 inh: human KLK5 protease inhibitors, primary screen, biochemical, 1536-well; AID 873, 2007; 0.59% of 210,000 active; recombinant hK5, fluorogenic AMC substrate cleavage; inhibition, % at 5 µM;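 active = inhibition of 40% or more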;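 also: 0% = enzyme controls without compound and 100% = no-enzyme blanks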
# FXIIa inh: human FXIIa protease inhibitors, primary screen, biochemical, 1536-well. AID 800, 2007. Coagulation factor XII (Homo sapiens), P00748. purified FXIIa, Boc-QGR-AMC fluorogenic substrate, 2 h. 0.3% of 220,000 active. inhibition, % at 5 µM; in the data active = inhibition above about 40%;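 also: 0% = enzyme with no compound and 100% = blank without enzyme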
# Target sequence (P00748 20-372 limits assumed): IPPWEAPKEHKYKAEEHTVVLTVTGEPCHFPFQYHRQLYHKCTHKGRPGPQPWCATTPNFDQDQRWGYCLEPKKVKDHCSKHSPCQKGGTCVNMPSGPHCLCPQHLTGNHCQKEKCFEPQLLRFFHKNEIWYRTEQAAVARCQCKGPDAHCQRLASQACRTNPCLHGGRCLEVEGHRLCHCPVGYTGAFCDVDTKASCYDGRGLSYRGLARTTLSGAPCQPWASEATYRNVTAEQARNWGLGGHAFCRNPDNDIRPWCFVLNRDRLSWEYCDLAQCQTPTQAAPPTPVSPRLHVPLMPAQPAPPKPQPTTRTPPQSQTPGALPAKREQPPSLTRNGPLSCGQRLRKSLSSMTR
# Target sequence (P00748 373-615 limits assumed): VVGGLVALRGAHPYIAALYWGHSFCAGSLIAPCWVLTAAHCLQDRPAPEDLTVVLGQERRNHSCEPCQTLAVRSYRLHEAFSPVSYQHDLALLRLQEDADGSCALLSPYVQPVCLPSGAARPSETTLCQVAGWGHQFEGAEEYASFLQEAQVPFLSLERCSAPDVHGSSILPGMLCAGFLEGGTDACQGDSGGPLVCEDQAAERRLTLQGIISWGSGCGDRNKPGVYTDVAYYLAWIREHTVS
# FXIa inh 1536: human FXIa protease inhibitors, primary screen, biochemical, 1536-well | Coagulation factor XI (Homo sapiens), P03951 | purified FXIa, Boc-Glu-Ala-Arg-AMC fluorogenic substrate | inhibition, % at 5 µM | 0.14% of 220,000 active;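 active = inhibition of at least 40%; inactive = inhibition below 40%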;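 also: fluorescence of freed AMC excited at 355 nm; 0% = enzyme without compound and 100% = no enzyme blank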
# thrombin 1536: human alpha-thrombin inhibitors, primary screen, counter-screen for coagulation protease inhibitor project, biochemical, 1536-well, fluorogenic AMC substrate | Prothrombin (Homo sapiens), P00734 | Boc-VPR-AMC fluorogenic substrate cleavage | inhibition, % at 5 µM | 0.26% of 220,000 active | AID 1046, 2008;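 active = inhibition at or above 40%; inactive = inhibition below 40%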;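 also: 0% = enzyme with no compound and 100% = wells without enzyme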
#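 signal = AMC fluorescence, 355/460 nm | material = human alpha-thrombin enzyme | control set = enzyme without compound as high, wells lacking enzyme as low | times = reaction at room temperature | read-out basis = percent inhibition scaled between no-compound controls and no-enzyme blanks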
# * = called active by the depositor; · = no result given.
SMILES,hK5 inh,FXIIa inh,FXIa inh 1536,thrombin 1536
COc1cccc(-c2nc3ccccc3c(=O)o2)c1,31.0,21.0,-5.2,64.8*
Cc1ccc(-n2[nH]c(C)c(/C=N/Nc3ccc([N+](=O)[O-])cc3[N+](=O)[O-])c2=O)cc1,6.3,8.2,4.7,-0.1
C=CCOc1ccc(C=Nc2ccc(Cl)cc2)c(O)c1,-12.7,5.6,4.9,-3.0
O=C(O)/C=C/C(=O)N(Cc1ccc2c(c1)OCO2)C1CC(=O)N(CCc2ccccc2)C1=O (stereo not given),-17.5,5.2,8.7,2.0
C/C(=N\OC(=O)NC(C)C)c1sc(-c2ccccc2)nc1C,25.5,9.8,8.2,1.8
O=C(NCCN=C1NS(=O)(=O)c2ccccc21)c1ccco1,74.0*,-2.6,0.9,11.6
CS(=O)(=O)N1CCN(C2C3CC4CC(C3)CC2C4)CC1 (stereo not given),0.9,6.3,-1.2,-4.5
Nc1nc2c(C(=O)N3CCOCC3)nnn2c2ccccc12,3.1,10.1,10.4,1.1
COc1ccc(C2=[N+](C)CCn3cccc32)c(OC)c1,35.5,68.7*,5.2,24.6
Cc1ccc2nc(C)/c(=N\O)c(C)nc2c1,51.1*,14.9,2.8,2.8
O=C1OC(Nc2ccc(Cl)cn2)c2ccccc21 (stereo not given),1.7,-2.3,-6.5,-6.3
CCc1ccc(NC(=S)N(Cc2cccc(Br)c2)CC2CCC(C(=O)O)CC2)cc1 (stereo not given),65.5*,23.1,25.1,8.5
CC1=C(C(=O)Nc2ccccc2)C(c2ccc(O)cc2)N2C(=O)CSC2=N1 (stereo not given),36.9,15.9,6.5,42.5*
O/N=C/c1cc(Br)cs1,0.0,6.4,2.2,0.8
COc1ccc2[nH]c(=O)c(CN(CCO)S(=O)(=O)c3ccc(C)cc3)cc2c1,-2.6,1.4,-5.8,-10.2
CCn1cc(C(=O)NCc2ccco2)c(=O)c2cc(S(=O)(=O)N3CCC(C)CC3)ccc21,-3.1,22.6,2.5,8.4
COc1ccc(Nc2nnc(SC(C(=O)Nc3cc(C)ccc3C)c3ccccc3)s2)cc1 (stereo not given),22.0,74.9*,29.8,38.3
COC(=O)/C(=C\Nc1ccc(Oc2ccc(F)cc2F)nc1)NC(=O)c1ccccc1,-5.8,4.6,2.0,-5.7
O=C(O)CSc1ncnc2c1oc1ccccc12,6.0,12.3,1.9,2.2
CC(=O)CC(C)(C)NC(C)=S,2.3,3.9,1.1,0.2
COc1cc(/C=C/[N+](=O)[O-])ccc1OCc1cccc(C(=O)O)c1,43.3*,17.3,21.4,26.0
CC1=CC2=C(OC1N(C)C)c1cccc3cccc(c13)C2=O (stereo not given),50.2*,24.1,8.6,27.3
COc1ccc(C(=O)c2coc3ccc(O)c(CN4CCCCC4)c23)cc1,47.9*,9.9,4.3,13.5
N/C(=N\OC(=O)c1cccc(Cn2cc(C(F)(F)F)ccc2=O)c1)c1ccc(Cl)cc1,51.8*,33.9,35.2,15.3
Cc1cc(C)cc(NC(=S)N(Cc2cccc(Br)c2)CC2CCC(C(=O)O)CC2)c1 (stereo not given),-6.4,12.5,2.5,-8.1
SMILES,hK5 inh,FXIIa inh,FXIa inh 1536,thrombin 1536
Cc1ccc(Oc2ccccc2/C=C2\SC(=O)N(C)C2=O)cc1,51.0*,23.4,15.5,20.9
CCOC(=O)c1[nH]c(C)c(C(=O)Nc2ccc(C)cc2C)c1C,79.7*,21.4,9.8,-1.0
CC(=O)Nc1ccc(NS(=O)(=O)c2ccc(C)cc2)cc1[N+](=O)[O-],46.5*,4.2,-13.3,-4.7
Cc1csc(=Nc2ccccc2)n1Cc1ccco1,9.6,16.5,15.4,12.5
COc1ccccc1C(=O)NNC(=O)c1ccc(F)cc1,60.7*,8.6,2.9,17.6
COc1ccc2c(c1)CCCC21SC(NC(C)=O)=NN1C(C)=O (stereo not given),-3.1,0.4,-3.1,-3.7
Clc1ccc(-c2ccc(SCc3ccccn3)nn2)cc1,43.2*,22.2,12.1,15.6
Cc1cccc(Nc2cc(=O)[nH]c(=O)[nH]2)c1C,-5.8,45.5*,31.5,1.3
Cc1cc(C)c(NC(=O)c2ccoc2C)c(C)c1,61.3*,18.9,4.8,12.3
CCOC(=O)C1=C(N)Oc2c(oc(CO)cc2=O)C1c1ccc(F)cc1 (stereo not given),-3.8,13.4,4.2,4.8
N/C(=N\OCc1ccccc1)c1nonc1N,-7.3,4.5,0.2,-0.4
Cc1nn2c(NCCCN(C)C)c3c(nc2c1-c1ccccc1)CCCC3,-13.8,-0.1,-10.2,-4.6
CCn1cc(S(=O)(=O)CC(=O)Nc2ccc(OC)cc2)c2ccccc21,41.4*,30.9,18.2,29.9
COc1ccccc1/C=C/C=N/NC(=O)c1cc(-c2ccc(C)o2)[nH]n1,-0.4,5.1,8.0,-0.7
CCOC(=O)C1(Cc2ccccc2Cl)CCN(C(=O)CN2CCOC2=O)CC1,10.3,7.2,0.3,2.9
O=C(Cn1nc(C(F)F)cc1C(F)F)NNC(=S)Nc1ccc(F)cc1,-222.9,-17.2,-3.5,50.2*
Cc1ccc2c(c1)CC1(CN2C)C(=O)OC(C)(C)OC1=O,8.9,16.2,13.6,72.7*
Brc1ccc(C2=Nn3c(nnc3-c3n[nH]c4c3CCC4)SC2)cc1,-5.4,11.4,7.2,20.0
Cc1ccc(Nc2cc(=O)[nH]c(=O)[nH]2)c(C)c1,-12.4,10.2,1.5,-1.6
CC(C(=O)Oc1ccc2c(c1)OCO2)N1C(=O)c2ccccc2C1=O (stereo not given),6.2,56.8*,31.5,0.1
COc1ccc2c(C)cc(SCC(=O)NCCN3C(=O)CSC3=O)nc2c1,-6.2,6.7,2.5,-5.8
Cc1cccc(-n2c(CCCN3C(=O)c4ccccc4C3=O)nc3ccccc3c2=O)n1,151.8*,-8.5,0.4,30.4
CCCC(=O)NNC(=O)c1ccoc1C,26.3,40.1*,9.1,17.8
C=C(C)CNC(=S)Nc1cccc(N)n1,40.8*,20.5,48.0*,10.9
CC1CCc2nc(NC(=O)Nc3ccc4c(c3)OCO4)sc2C1 (stereo not given),-7.7,7.2,-6.2,1.2
CCOc1ccc(CCNC(=O)c2cc3ccccn3n2)cc1OCC,59.5*,9.3,7.2,9.3
CC(C)Cc1nnc(NC(=O)c2ccc([N+](=O)[O-])cc2)s1,2.6,-18.1,-6.5,-3.0
CC1CC1C(=O)OCC(=O)NC(=O)NC12CC3CC(CC(C3)C1)C2 (stereo not given),-2.1,3.2,-3.7,-1.0
COc1ccc(-c2csc(N3C(=O)C4C5c6ccccc6C(c6ccccc65)C4C3=O)n2)cc1 (stereo not given),62.3*,17.2,10.3,23.2
COc1ccc(C(=O)Nc2ccc(N3CCN(c4ccc(OC)cc4)CC3)c(C#N)c2)cc1,27.4,3.4,46.8*,15.2
